Experiments:
[1] = biological target: T1, Metabotropic glutamate receptor 3 (Homo sapiens, UniProt Q14832); experiment: Ability to displace [3H]LY-341,495 from recombinant human Metabotropic glutamate receptor 3 expressed in RGT cells.; assay type: cell-based
[2] = Ability to displace [3H]LY-341,495 binding to Group II Metabotropic glutamate receptor from rat forebrain
Summary of the method: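 Rat forebrain homogenates; displacement of the group II-selective radioligand [3H]LY341495. Where an IC50 below 100 µM could be determined, runs were in triplicate. Values are given as mean IC50 ± standard error.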

[3] = biological target: T1, Metabotropic glutamate receptor 3; experiment: Inhibition of forskolin stimulated cAMP production in RGT cells expressing recombinant human Metabotropic glutamate receptor 3; assay type: functional, cell-based
[4] = biological target: T2, Metabotropic glutamate receptor 2 (Homo sapiens, UniProt Q14416); experiment: Inhibition of forskolin stimulated cAMP production in RGT cells expressing recombinant human Metabotropic glutamate receptor 2; assay type: functional, cell-based
T2 sequence (Q14416 whole entry): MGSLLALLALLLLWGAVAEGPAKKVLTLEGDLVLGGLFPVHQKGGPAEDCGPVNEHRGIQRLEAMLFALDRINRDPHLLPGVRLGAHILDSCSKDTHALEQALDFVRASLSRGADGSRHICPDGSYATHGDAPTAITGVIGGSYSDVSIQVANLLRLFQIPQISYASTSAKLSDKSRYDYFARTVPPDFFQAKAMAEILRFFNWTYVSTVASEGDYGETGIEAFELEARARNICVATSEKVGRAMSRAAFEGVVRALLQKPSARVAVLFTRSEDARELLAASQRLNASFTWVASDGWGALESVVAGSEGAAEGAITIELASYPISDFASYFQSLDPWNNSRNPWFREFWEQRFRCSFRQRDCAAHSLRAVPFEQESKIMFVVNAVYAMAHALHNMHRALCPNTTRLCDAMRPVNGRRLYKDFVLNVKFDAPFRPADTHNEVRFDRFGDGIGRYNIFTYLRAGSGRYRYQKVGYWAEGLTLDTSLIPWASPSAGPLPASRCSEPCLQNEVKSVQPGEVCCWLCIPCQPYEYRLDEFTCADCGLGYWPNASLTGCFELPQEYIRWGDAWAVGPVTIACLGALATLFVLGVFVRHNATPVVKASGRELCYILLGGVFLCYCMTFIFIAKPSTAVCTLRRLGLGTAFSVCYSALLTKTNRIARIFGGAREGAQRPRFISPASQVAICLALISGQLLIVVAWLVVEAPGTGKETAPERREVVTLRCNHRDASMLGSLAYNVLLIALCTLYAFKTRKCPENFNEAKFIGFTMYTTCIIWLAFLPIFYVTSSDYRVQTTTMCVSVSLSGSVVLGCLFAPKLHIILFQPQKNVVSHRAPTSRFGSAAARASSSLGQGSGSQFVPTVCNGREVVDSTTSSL

[5] = biological target: Metabotropic glutamate receptor 4 (Homo sapiens, UniProt Q14833); experiment: Inhibition of forskolin stimulated cAMP production in RGT cells expressing recombinant human mGluR4a; assay type: functional, cell-based
Summary of the method: (§1)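 AV12-664 (RGT) cells co-expressing the GLAST glutamate transporter and one recombinant human mGlu receptor (mGlu1a, mGlu4a, mGlu5a, mGlu6, mGlu7a or mGlu8). Second-messenger response measured; agonist and antagonist modes tested, typically up to 10 000–100 000 nM. EC50 and Emax reported.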

[6] = biological target: T3, Glutamate receptor ionotropic, AMPA (Rattus norvegicus, UniProt P19490+P19491+P19492+P19493); experiment: Binding affinity against Ionotropic glutamate receptor AMPA using [3H]AMPA as radioligand.; assay type: protein-complex assay
Summary of the method: (§2)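 Rat forebrain homogenates; displacement of [3H]kainic acid (kainate), [3H]AMPA (AMPA) or [3H]CGP39653 (NMDA) binding, tested up to 100 000 nM. Where an IC50 below 100 µM could be determined, runs were in triplicate. Values are given as mean IC50 ± standard error.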

[7] = Ability to displace [3H]CGP-39653 binding to N-methyl-D-aspartate glutamate receptor from rat forebrain; summary of the method: as §2
[8] = biological target: Metabotropic glutamate receptor 8 (Homo sapiens, UniProt O00222); experiment: Inhibition of forskolin stimulated cAMP production in RGT cells expressing recombinant human mGluR8; assay type: functional, cell-based; summary of the method: as §1
Metabotropic glutamate receptor 8, sequence (O00222 whole entry): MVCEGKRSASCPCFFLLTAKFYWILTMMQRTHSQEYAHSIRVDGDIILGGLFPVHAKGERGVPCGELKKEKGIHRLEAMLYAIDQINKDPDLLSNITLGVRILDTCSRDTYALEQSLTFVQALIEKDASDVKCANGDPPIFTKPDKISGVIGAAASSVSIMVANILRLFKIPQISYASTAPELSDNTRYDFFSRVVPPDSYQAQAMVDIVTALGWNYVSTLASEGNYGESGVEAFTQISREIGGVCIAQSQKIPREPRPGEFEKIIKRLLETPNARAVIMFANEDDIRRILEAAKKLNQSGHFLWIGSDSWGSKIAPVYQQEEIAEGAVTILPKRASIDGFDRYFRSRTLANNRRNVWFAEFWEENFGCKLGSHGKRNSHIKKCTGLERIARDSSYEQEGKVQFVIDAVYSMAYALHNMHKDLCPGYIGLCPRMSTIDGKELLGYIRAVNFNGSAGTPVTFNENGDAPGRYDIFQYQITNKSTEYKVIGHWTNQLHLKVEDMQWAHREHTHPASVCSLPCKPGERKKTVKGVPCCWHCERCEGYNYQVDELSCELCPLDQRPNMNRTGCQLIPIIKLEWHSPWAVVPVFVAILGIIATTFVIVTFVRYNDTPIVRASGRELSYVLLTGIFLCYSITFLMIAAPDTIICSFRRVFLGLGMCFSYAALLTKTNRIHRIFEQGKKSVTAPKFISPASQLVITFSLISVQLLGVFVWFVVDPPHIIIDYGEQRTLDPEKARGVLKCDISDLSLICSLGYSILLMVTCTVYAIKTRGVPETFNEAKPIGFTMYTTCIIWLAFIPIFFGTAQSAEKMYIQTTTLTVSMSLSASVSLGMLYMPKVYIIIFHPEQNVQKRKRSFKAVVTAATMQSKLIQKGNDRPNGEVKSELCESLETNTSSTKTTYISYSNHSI

[9] = biological target: Metabotropic glutamate receptor 6 (Homo sapiens, UniProt O15303); experiment: Inhibition of forskolin stimulated cAMP production in RGT cells expressing recombinant human mGluR6; assay type: functional, cell-based; summary of the method: as §1
Metabotropic glutamate receptor 6, sequence (O15303 whole entry): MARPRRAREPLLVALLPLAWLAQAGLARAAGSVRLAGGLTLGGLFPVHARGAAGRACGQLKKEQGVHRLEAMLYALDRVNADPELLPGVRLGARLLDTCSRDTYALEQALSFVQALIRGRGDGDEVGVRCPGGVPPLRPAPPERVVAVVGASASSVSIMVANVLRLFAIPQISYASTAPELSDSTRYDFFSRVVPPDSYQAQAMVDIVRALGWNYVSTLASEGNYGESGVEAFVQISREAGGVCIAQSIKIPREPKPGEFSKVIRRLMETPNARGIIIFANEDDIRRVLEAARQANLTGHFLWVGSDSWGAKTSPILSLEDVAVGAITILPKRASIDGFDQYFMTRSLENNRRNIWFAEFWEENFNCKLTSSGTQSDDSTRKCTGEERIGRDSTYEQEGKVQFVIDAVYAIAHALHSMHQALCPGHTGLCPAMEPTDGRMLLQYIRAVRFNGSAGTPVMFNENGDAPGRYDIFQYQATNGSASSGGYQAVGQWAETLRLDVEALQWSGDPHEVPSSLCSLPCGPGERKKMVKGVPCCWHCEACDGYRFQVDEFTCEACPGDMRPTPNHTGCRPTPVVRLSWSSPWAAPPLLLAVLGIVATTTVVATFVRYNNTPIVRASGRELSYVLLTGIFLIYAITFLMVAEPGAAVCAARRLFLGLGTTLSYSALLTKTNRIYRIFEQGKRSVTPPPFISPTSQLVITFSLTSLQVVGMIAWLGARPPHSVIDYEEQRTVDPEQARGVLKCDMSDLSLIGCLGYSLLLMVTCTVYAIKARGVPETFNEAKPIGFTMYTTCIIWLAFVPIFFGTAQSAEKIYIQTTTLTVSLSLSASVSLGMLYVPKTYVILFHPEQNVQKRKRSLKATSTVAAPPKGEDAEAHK

[10] = biological target: Glutamate receptor ionotropic, kainate; experiment: Ability to displace [3H]-KA binding to Ionotropic glutamate receptor kainate from rat forebrain; summary of the method: as §2
[11] = biological target: Metabotropic glutamate receptor 1 (Homo sapiens, UniProt Q13255); experiment: […] in RGT cells expressing recombinant human mGluR1a; assay type: functional, cell-based; summary of the method: as §1
[12] = biological target: Metabotropic glutamate receptor 7 (Homo sapiens, UniProt Q14831); experiment: Inhibition of forskolin stimulated cAMP production in RGT cells expressing recombinant human mGluR7; assay type: functional, cell-based; summary of the method: as §1
Metabotropic glutamate receptor 7, sequence (Q14831 whole entry): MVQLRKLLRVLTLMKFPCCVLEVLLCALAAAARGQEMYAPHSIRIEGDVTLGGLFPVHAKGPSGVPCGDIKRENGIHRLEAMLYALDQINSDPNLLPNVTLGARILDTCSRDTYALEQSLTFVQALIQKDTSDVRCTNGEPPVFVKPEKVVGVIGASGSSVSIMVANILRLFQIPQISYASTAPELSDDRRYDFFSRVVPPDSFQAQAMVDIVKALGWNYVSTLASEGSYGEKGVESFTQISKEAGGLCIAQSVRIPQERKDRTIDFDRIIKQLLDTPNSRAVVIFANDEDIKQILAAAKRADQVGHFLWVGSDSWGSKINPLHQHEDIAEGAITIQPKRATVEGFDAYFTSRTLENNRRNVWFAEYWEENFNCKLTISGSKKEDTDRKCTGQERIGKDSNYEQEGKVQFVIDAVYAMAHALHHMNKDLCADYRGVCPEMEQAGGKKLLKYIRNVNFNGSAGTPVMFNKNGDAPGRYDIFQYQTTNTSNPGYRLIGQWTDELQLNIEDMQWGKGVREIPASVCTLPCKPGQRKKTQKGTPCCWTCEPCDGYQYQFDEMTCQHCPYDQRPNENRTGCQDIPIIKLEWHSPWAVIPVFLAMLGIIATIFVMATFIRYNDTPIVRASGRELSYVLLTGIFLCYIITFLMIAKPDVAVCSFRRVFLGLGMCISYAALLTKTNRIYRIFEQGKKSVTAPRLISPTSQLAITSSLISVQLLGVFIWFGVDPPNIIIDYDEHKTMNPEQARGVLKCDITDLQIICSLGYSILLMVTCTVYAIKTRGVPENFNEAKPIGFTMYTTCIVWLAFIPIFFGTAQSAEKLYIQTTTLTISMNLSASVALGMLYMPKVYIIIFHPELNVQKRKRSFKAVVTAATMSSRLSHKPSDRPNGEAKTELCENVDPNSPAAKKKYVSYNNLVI

[13] = biological target: T2, Metabotropic glutamate receptor 2; experiment: Ability to displace [3H]LY-341,495 from recombinant human Metabotropic glutamate receptor 2 subtypes expressed in RGT cells.; assay type: cell-based
[14] = biological target: Metabotropic glutamate receptor 5 (Homo sapiens, UniProt P41594); experiment: […] in RGT cells expressing recombinant human mGluR5a; assay type: functional, cell-based; summary of the method: as §1
[15] = test system: Mus musculus; experiment: Effect on limbic seizures induced by ACPD in NIH Swiss mice 2 hr after systemic administration; assay type: functional; conditions: Limbic system
Summary of the method: (§3)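 Male NIH Swiss mice received test agent ip 1, 2 or 4 h before unilateral intracerebral injection of (1S,3R)-ACPD (400 nmol). Controls received H2O ip before ic H2O or ACPD. Mice were watched after ACPD for limbic seizures (clonic forelimb contractions, rearing to a praying stance, loss of balance, falling). Scored as number seizing/number treated (n=10); ED50 calculated.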

[16] = test system: Mus musculus; experiment: Effect on limbic seizures induced by ACPD in NIH Swiss mice at 30 mg/kg dose 1 hr after systemic administration; assay type: functional, Limbic system; summary of the method: as §3
[17] = test system: Mus musculus; experiment: Effect on limbic seizures induced by ACPD in NIH Swiss mice 1 hr after systemic administration; assay type: functional; conditions: Limbic system; summary of the method: as §3
[18] = test system: Mus musculus; experiment: Effect on limbic seizures induced by ACPD in NIH Swiss mice at 100 mg/kg dose 1 hr after systemic administration; assay type: functional, Limbic system; summary of the method: as §3
[19] = test system: Mus musculus; experiment: Effect on limbic seizures induced by ACPD in NIH Swiss mice 4 hr after systemic administration; assay type: functional; conditions: Limbic system; summary of the method: as §3
[20] = biological target: T3, Glutamate receptor ionotropic, AMPA; experiment: Ability to displace [3H]AMPA binding to Ionotropic glutamate receptor AMPA from rat forebrain; summary of the method: as §2

T1 sequence (Q14832 whole entry): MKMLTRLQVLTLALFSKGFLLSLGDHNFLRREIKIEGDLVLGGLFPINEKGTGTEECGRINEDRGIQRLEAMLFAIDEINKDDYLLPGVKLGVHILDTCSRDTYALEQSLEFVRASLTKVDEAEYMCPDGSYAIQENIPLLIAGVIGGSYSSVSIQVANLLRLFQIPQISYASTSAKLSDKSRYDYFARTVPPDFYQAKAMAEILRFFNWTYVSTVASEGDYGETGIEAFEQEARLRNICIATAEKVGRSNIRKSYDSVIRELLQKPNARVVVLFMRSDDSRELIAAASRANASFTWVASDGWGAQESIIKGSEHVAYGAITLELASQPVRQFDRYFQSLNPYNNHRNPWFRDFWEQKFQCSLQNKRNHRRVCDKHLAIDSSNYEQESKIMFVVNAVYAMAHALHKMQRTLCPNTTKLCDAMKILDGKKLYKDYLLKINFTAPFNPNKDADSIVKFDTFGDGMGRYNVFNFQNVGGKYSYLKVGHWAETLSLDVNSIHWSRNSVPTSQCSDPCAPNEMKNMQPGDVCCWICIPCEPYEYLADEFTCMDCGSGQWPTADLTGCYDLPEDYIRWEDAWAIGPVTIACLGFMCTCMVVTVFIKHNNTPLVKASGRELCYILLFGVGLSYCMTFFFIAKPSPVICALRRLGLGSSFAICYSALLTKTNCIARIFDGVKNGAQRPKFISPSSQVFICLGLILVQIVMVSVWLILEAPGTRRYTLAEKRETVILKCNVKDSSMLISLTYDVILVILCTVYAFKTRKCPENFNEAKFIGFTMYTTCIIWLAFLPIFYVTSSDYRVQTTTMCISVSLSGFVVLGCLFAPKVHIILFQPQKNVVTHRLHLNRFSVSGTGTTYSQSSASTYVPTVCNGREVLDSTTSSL

SMILES | Ki [1] [µM] | IC50 [2] [µM] | EC50 [3] [µM] | EC50 [4] [µM] | EC50 [5] [µM] | IC50 [6] [µM] | IC50 [7] [µM] | EC50 [8] [µM] | EC50 [9] [µM] | IC50 [10] [µM] | EC50 [11] [µM] | EC50 [12] [µM] | Ki [13] [µM] | EC50 [14] [µM] | IC50 [20] [µM] | ED50 [15] [mg/kg] | No. of mice effected/No. of treated [16] | ED50 [17] [mg/kg] | No. of mice effected/No. of treated [18] | ED50 [19] [mg/kg]
N[C@@]1(C(=O)O)CC[C@H]2[C@H](C(=O)O)[C@H]21 [EGLUMETAD] | 0.0933 | 0.254 | 0.038 | 0.0111 | > 100 | > 100 | > 100 | 11.5 | 2.99 | > 100 | > 100 | > 100 | 0.0749 | > 100 |  |  |  |  |  | 
N[C@@]1(C(=O)O)CO[C@H]2[C@H](C(=O)O)[C@H]21 (racemic) [LY-379268] | 0.0143 | 0.029 |  |  |  |  |  |  |  |  |  |  | 0.0365 |  |  |  |  |  |  | 
N[C@@]1(C(=O)O)CO[C@H]2[C@H](C(=O)O)[C@H]21 (stereo in doubt; (+)-9) [LY-379268] | 1.04 | 5.04 |  |  |  |  |  |  |  |  |  |  | 2 |  |  |  |  |  |  | 
N[C@@]1(C(=O)O)CS[C@H]2[C@H](C(=O)O)[C@H]21 (stereo in doubt; (+)-10) [LY-389795] | 0.17 | 0.792 |  |  |  |  |  |  |  |  |  |  | 0.819 |  |  |  |  |  |  | 

The next compounds have a lower Ki [1] than those just listed; values first:

Ki [1] [µM] | IC50 [2] [µM] | EC50 [3] [µM] | EC50 [4] [µM] | EC50 [5] [µM] | IC50 [6] [µM] | IC50 [7] [µM] | EC50 [8] [µM] | EC50 [9] [µM] | IC50 [10] [µM] | EC50 [11] [µM] | EC50 [12] [µM] | Ki [13] [µM] | EC50 [14] [µM] | IC50 [20] [µM] | SMILES | ED50 [15] [mg/kg] | No. of mice effected/No. of treated [16] | ED50 [17] [mg/kg] | No. of mice effected/No. of treated [18] | ED50 [19] [mg/kg]
0.0058 | 0.015 | 0.00458 | 0.00269 | 21.1 |  | > 100 | 1.69 | 0.401 | > 100 | > 100 | > 100 | 0.0141 | > 100 | > 100 | N[C@@]1(C(=O)O)CO[C@H]2[C@H](C(=O)O)[C@H]21 (stereo in doubt; (-)-9) [LY-379268] | 6 | 10 | 19 | 10 | 26
0.0047 | 0.0084 | 0.00763 | 0.00391 | > 100 |  |  | 7.34 | 2.43 |  | > 100 | > 100 | 0.0406 | > 100 |  | N[C@@]1(C(=O)O)CS[C@H]2[C@H](C(=O)O)[C@H]21 (stereo in doubt; (-)-10) [LY-389795] | 15 | 10 | 14 | 10 | 14
0.0094 | 0.0261 |  |  |  |  | > 100 |  |  | > 100 |  |  | 0.0672 |  | > 100 | N[C@@]1(C(=O)O)CS[C@H]2[C@H](C(=O)O)[C@H]21 (racemic) [LY-389795] |  |  |  |  | 

Source: ChEMBL document CHEMBL1132607, “Synthesis, pharmacological characterization, and molecular modeling of heterobicyclic amino acids related to (+)-2-aminobicyclo[3.1.0] hexane-2,6-dicarboxylic acid (LY354740): identification of two new potent, selective, and systemically active agonists for group II metabotropic glutamate receptors” (J Med Chem, 1999)
